These results are taken from ChEMBL document CHEMBL4706606, “Re-evaluating pretomanid analogues for Chagas disease: Hit-to-lead studies reveal both in vitro and in vivo trypanocidal efficacy” (Eur J Med Chem, 2020).

Data set [1] has as its system Trypanosoma cruzi. Nature of the data set: Antitrypanosomal activity against Trypanosoma cruzi Tulahuen strain C2C4 amastigotes infected in rat L6 cells assessed as inhibition of parasite growth incubated for 96 hrs by chlorophenol red-fl-D-galactopyranoside based colorimetric analysis. It is filed as functional, organism-based. The note with it: for IC50: Tulahuen strain C2C4, L6, 96 h; for IC90: Tulahuen strain C2C4, L6, time 96 hrs. In a few lines: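 Tulahuen strain TcVI T. cruzi expressing β-galactosidase, grown in L6 rat skeletal myoblast host cells. IC50/IC90 growth inhibition. Each value is the mean of ≥2 independent determinations using fresh sample stock.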

The test system of the next data set is L6. In words: Cytotoxicity against rat L6 cells assessed as reduction in cell viability incubated for 72 hrs by alamar blue assay. It is filed as ADME, cell-based. The note with it: L6, 72 h.
A short description of data set [2]: Selectivity index, ratio of IC50 for cytotoxicity against rat L6 cells to IC50 for antitrypanosomal activity against Trypanosoma cruzi Tulahuen strain C2C4 amastigotes infected in rat L6 cells.
In data set [3] the test system is Trypanosoma cruzi. In words: Antitrypanosomal activity against Trypanosoma cruzi Tulahuen strain C2C4 amastigotes infected in […] cells assessed as reduction in parasite growth incubated for 48 hrs by chlorophenol red-fl-D-galactopyranoside based colorimetric analysis. The note with it: for IC50: Tulahuen strain C2C4, NIH3T3, 48 h; for IC90: Tulahuen strain C2C4, NIH3T3, time 48 hrs. The class given is functional, organism-based.

A short description of data set [4]: Cytotoxicity against rat 3T3 cells assessed as reduction in cell viability incubated for 72 hrs by alamar blue assay. The class given is ADME, cell-based. To be noted: NIH3T3, 72 h.
The subject of data set [5] is Trypanosoma cruzi. Nature of the data set: Antitrypanosomal activity against Trypanosoma cruzi Tulahuen strain C2C4 amastigotes infected in […] cells assessed as reduction in parasite growth incubated for 48 hrs by chlorophenol red-fl-D-galactopyranoside based colorimetric analysis relative to control. It is filed as functional.
Data set [6] in a line: Inhibition of Trypanosoma cruzi Tulahuen C4 strain CYP51 expressed in Escherichia coli by fluorescence based assay.
Data set [7] in a line: Selectivity index, ratio of IC50 for cytotoxicity against rat 3T3 cells to IC50 for antitrypanosomal activity against Trypanosoma cruzi Tulahuen strain C2C4 amastigotes infected in rat 3T3 cells. The note with it: 3T3 cells.
Data set [8] is described as follows: Kinetic solubility of compound in water sonicated for 15 mins by HPLC analysis.
Data set [9] can be described thus: Metabolic stability in CD-1 mouse liver microsomes assessed as parent compound remaining incubated for 1 hr. The class given is ADME, Microsome. The gist of the method: (§1)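 Pooled human or CD-1 mouse liver microsomes at 0.4 mg/mL microsomal protein. Percent parent remaining after 1 h incubation.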
A short description of data set [10]: Metabolic stability in human liver microsomes assessed as parent compound remaining incubated for 1 hr. The class given is ADME, Microsome. The note with it: read-out: Stabilty. The gist of the method: as §1

Converted amounts (≈) assume the structure as drawn.

Take `CC1(COc2ccc(OC(F)(F)F)cc2)CCn2cc([N+](=O)[O-])nc2S1` (configuration not stated): the half-inhibitory concentration (IC50) was 1.1 µM with Trypanosoma cruzi [1] and above 100 µM in the data set on L6. In addition, in the data set on Trypanosoma cruzi [1], the IC90 amounted to 2.6 µM. Besides, in data set [2], the selectivity ratio is above 91.
`O=[N+]([O-])c1cn2c(n1)OC(COc1ccc(-c3ccc(F)nc3)cc1)CC2` (configuration not stated): the IC50 with Trypanosoma cruzi [1] was 0.018 µM; in the data set on L6, above 100 µM; in the data set with Trypanosoma cruzi [3], 0.074 µM; in data set [4] it was above 37 µM; in data set [6], above 10 µM. The IC90 was determined as 0.044 µM in the data set on Trypanosoma cruzi [1] and 0.33 µM in the data set on Trypanosoma cruzi [3]. The selectivity ratio in [2] was above 5560; in data set [7] it was above 500. Further, the “%max” value with Trypanosoma cruzi [5] is listed as 98%.
`CC1(COc2ccc(OC(F)(F)F)c(F)c2)CCn2cc([N+](=O)[O-])nc2O1` (configuration not stated): in the data set with Trypanosoma cruzi [1], the IC50 stood at 0.56 µM and the IC90 turned out to be 1.9 µM. The IC50 with L6 came to 68 µM. Further, the solubility (kinetic) at 0.25 h in [8] was 0.95 µg/mL (≈ 2.43 µM).
Consider `O=[N+]([O-])c1cn2c(n1)OC(COc1cnc(-c3ccc(OC(F)(F)F)cc3)nc1)CC2` (configuration not stated), for which, in the data set with Trypanosoma cruzi [1], the IC50 was determined as 0.33 µM and the IC90 was determined as 0.96 µM. Further, the IC50 in the data set on L6 amounted to 70 µM. For the same molecule, the selectivity ratio in data set [2] was found to be 212.
`CC1(COc2ccc(OC(F)(F)F)cc2Cl)CCn2cc([N+](=O)[O-])nc2O1` (configuration not stated): the IC50 in the data set with Trypanosoma cruzi [1] was 0.46 µM; with L6, above 100 µM. Besides, the IC90 with Trypanosoma cruzi [1] amounted to 1.3 µM. Moreover, the kinetic solubility at 0.25 h in [8] was found to be 0.61 µg/mL (≈ 1.5 µM).
As for `O=[N+]([O-])c1cn2c(n1)OC(COc1ccc(-c3ccc(F)cc3)nc1)CC2` (racemic), in the data set on Trypanosoma cruzi [1], the IC50 is 0.17 µM and the IC90 is 0.56 µM.
As for `O=[N+]([O-])c1cn2c(n1)OC(COc1ccc(-c3ccc(OC(F)(F)F)cc3)cn1)CC2` (configuration not stated), the IC50 with Trypanosoma cruzi [1] was 0.04 µM; in the data set on L6, above 100 µM. For the same molecule, the IC90 in the data set with Trypanosoma cruzi [1] came out at 0.18 µM. For the same molecule, in data set [2], the selectivity ratio is above 2500.
For `O=[N+]([O-])c1cn2c(n1)OC(COc1ccc(-c3ccc(OC(F)(F)F)cc3)nn1)CC2` (configuration not stated), in that order: 0.38 µM, 42 µM, 0.96 µM and 111.
With `CC1(COc2ccc(OC(F)(F)F)cc2)Cn2c(Br)cnc2O1` (configuration not stated), the IC50 is 1.7 µM in the data set with Trypanosoma cruzi [3], above 73 µM in data set [4] and 0.53 µM in data set [6]. For the same molecule, the concentration for an effect of 90% (IC90) in the data set with Trypanosoma cruzi [3] came to 4.1 µM. Besides, the “%max” value with Trypanosoma cruzi [5] stood at 87%. Also, in data set [7], the selectivity ratio was above 43.
As to `CC1(COc2ccc(OC(F)(F)F)cc2)CCn2nc([N+](=O)[O-])nc2O1` (configuration not stated), the kinetic solubility at 0.25 h in [8] worked out at 9.5 µg/mL (≈ 25.4 µM). The remaining at 1 h was 92% in data set [9] and 91% in data set [10]. The half-inhibitory concentration (IC50) in the data set on Trypanosoma cruzi [3] is 0.22 µM; in data set [4] it was above 37 µM; in [6] it was above 10 µM. Further, the IC90 in the data set with Trypanosoma cruzi [3] amounted to 0.85 µM. In addition, the “%max” value in the data set with Trypanosoma cruzi [5] is 96%. In addition, the selectivity ratio in data set [7] was above 168.
`CC1(COc2ccc(OC(F)(F)F)cc2)Cn2nc([N+](=O)[O-])nc2O1` (configuration not stated): the figures for the half-maximal inhibitory concentration (IC50) (in the data set on Trypanosoma cruzi [3]; in data set [4]; in [6]) were 0.72 µM, above 73 µM and above 10 µM, respectively. For the same molecule, in the data set on Trypanosoma cruzi [3], the IC90 is 2.1 µM. Moreover, the “%max” value in the data set on Trypanosoma cruzi [5] is reported as 96%. Also, the selectivity ratio in data set [7] was above 101.
Take `O=[N+]([O-])c1cn2c(n1)OC[C@@H](OCc1ccc(-c3ccc(OC(F)(F)F)cc3Cl)cc1)C2`: in the data set with Trypanosoma cruzi [1], the IC50 amounted to 5.7 µM and the IC90 was above 10 µM. Further, the IC50 with L6 is 19 µM. The selectivity ratio in [2] turned out to be 3.3.
As to `O=[N+]([O-])c1cn2c(n1)SCC(OCc1ccc(OCc3ccccc3)cc1)C2` (configuration not stated), in the data set with Trypanosoma cruzi [1], the IC50 was found to be 0.9 µM.
The same measure, in the same setting: in the case of `O=[N+]([O-])c1cn2c(n1)OC[C@@H](OCc1ccc(-c3ccccc3)cc1)C2` it was 60 µM.
Consider `O=[N+]([O-])c1cn2c(n1)OC(COc1ncc(-c3ccc(OC(F)(F)F)cc3)cn1)CC2` (configuration not stated), for which the IC50 with Trypanosoma cruzi [1] came to 0.053 µM; with L6 it was 19 µM. Further, the IC90 in the data set on Trypanosoma cruzi [1] was 0.33 µM. Also, the selectivity ratio in data set [2] was determined as 358.
Regarding `CC1(COc2ccc(OC(F)(F)F)cc2)Cn2cc([N+](=O)[O-])nc2O1` (racemic), the IC50 was 0.95 µM in the data set on Trypanosoma cruzi [3], above 73 µM in data set [4] and above 10 µM in data set [6]. Also, in the data set with Trypanosoma cruzi [3], the IC90 was 2.3 µM. In the data set on Trypanosoma cruzi [5], the “%max” value is recorded as 68%.
For `CC1(COc2ccc(OC(F)(F)F)c(Cl)c2)CCn2cc([N+](=O)[O-])nc2O1` (configuration not stated), in the data set with Trypanosoma cruzi [1], the IC50 was 0.31 µM and the IC90 worked out at 6.5 µM. Moreover, in the data set with L6, the IC50 is 53 µM. The kinetic solubility at 0.25 h in data set [8] amounted to 0.5 µg/mL (≈ 1.23 µM).
For the molecule `O=[N+]([O-])c1cn2c(n1)OC[C@H](OCC#Cc1ccc(OC(F)(F)F)cc1)C2`, the IC50 was 0.19 µM with Trypanosoma cruzi [3], above 37 µM in data set [4] and above 10 µM in [6]. The IC90 with Trypanosoma cruzi [3] was 0.44 µM. The “%max” value in the data set with Trypanosoma cruzi [5] was found to be 99%. The selectivity ratio in [7] is above 195.
On to `O=[N+]([O-])c1cn2c(n1)OC(COc1ccc(-c3ccc(OC(F)(F)F)cc3)nc1)CC2` (configuration not stated), for which, in the data set on Trypanosoma cruzi [5], the “%max” value was determined as 100%.
Regarding `CC1(COc2ccc(OC(F)(F)F)cc2)CCn2cc([N+](=O)[O-])nc2[S+]1[O-]` (configuration not stated), in the data set with Trypanosoma cruzi [1], the IC50 came to 1.6 µM and the IC90 came out at 3.7 µM. Moreover, the IC50 with L6 was found to be 73 µM. Moreover, in [2], the selectivity ratio worked out at 46.
For `O=[N+]([O-])c1cn2c(n1)OC[C@H](OCc1ccc(-c3ccccc3)cc1)C2`, in the data set on Trypanosoma cruzi [1], the IC50 is 2.7 µM.
As to `O=[N+]([O-])c1cn2c(n1)OC[C@H](OCc1ccc(-c3ccc(OC(F)(F)F)cc3)cn1)C2`, the IC50 in the data set on Trypanosoma cruzi [1] is 0.049 µM; in the data set on L6 it was 51 µM; with Trypanosoma cruzi [3], 0.39 µM; in [4] it was above 73 µM; in data set [6] it was above 10 µM. Besides, the 90% effect concentration (IC90) in the data set with Trypanosoma cruzi [1] stood at 0.31 µM; in the data set with Trypanosoma cruzi [3] it was 2.6 µM. Further, in the data set on Trypanosoma cruzi [5], the “%max” value was determined as 80%.
As for `CSc1cnc2n1CC(C)(COc1ccc(OC(F)(F)F)cc1)O2` (configuration not stated), the IC50 in the data set on Trypanosoma cruzi [3] is 2 µM; in data set [4], above 73 µM; in data set [6], above 10 µM. In addition, the IC90 in the data set on Trypanosoma cruzi [3] was 16 µM. In addition, in the data set on Trypanosoma cruzi [5], the “%max” value is 93%. In addition, in data set [7], the selectivity ratio is above 37.
With `O=[N+]([O-])c1cn2c(n1)OCC(OCc1ccc(OCc3ccccc3)cc1)C2` (configuration not stated), the concentration for half-maximal inhibition (IC50) in the data set with Trypanosoma cruzi [1] stood at 1.2 µM.
Regarding `O=[N+]([O-])c1cn2c(n1)OC(COc1cnc(-c3ccc(OC(F)(F)F)cc3)cn1)CC2` (configuration not stated), in the data set on Trypanosoma cruzi [1], the IC50 is 0.21 µM and the IC90 came out at 6.7 µM. In addition, the IC50 with L6 was above 100 µM. The selectivity ratio in data set [2] is above 476.
As for `CC1(COc2ccc(OC(F)(F)F)cc2)Cn2ccnc2O1` (configuration not stated), the results for the IC50 (in the data set on Trypanosoma cruzi [3]; in data set [4]; in data set [6]) were 4.7 µM, above 73 µM and 0.16 µM, respectively. Besides, the IC90 in the data set with Trypanosoma cruzi [3] was found to be 10 µM. Moreover, in the data set with Trypanosoma cruzi [5], the “%max” value was determined as 80%. Also, the selectivity ratio in data set [7] is above 16.
Regarding `O=[N+]([O-])c1cn2c(n1)OC[C@@H](OCc1ccc(-c3ccc(C(F)(F)F)cc3Cl)cn1)C2`, in the data set with Trypanosoma cruzi [1], the IC50 turned out to be 4.8 µM and the IC90 is above 10 µM. In the data set with L6, the IC50 was found to be 57 µM. Further, the selectivity ratio in data set [2] came to 12.
